Assay results from different studies.
Protocols differ between the studies behind these lines.
Histone acetyltransferase KAT6B: Histone acetyltransferase KAT6B (Homo sapiens, UniProt Q8WYB5)
DNA polymerase catalytic subunit: DNA polymerase catalytic subunit (Human cytomegalovirus, UniProt P08546)
NOX5: NADPH oxidase 5 (NOX5, Homo sapiens, UniProt Q96PH1)
PIK3CA: Phosphatidylinositol 4,5-bisphosphate 3-kinase catalytic subunit alpha isoform (PIK3CA, Homo sapiens, UniProt P42336)
KDR: Vascular endothelial growth factor receptor 2 (KDR, Homo sapiens, UniProt P35968)
PIK3CB: Phosphatidylinositol 4,5-bisphosphate 3-kinase catalytic subunit beta isoform (PIK3CB, Homo sapiens, UniProt P42338)
Trpm7: Transient receptor potential cation channel subfamily M member 7 (Trpm7, Mus musculus, UniProt Q923J1)

SMILES | target | observed | action | method | pH | IC50 [nM]
CCOc1cccc(-c2ccccc2)c1S(=O)(=O)NC(=O)c1cc2c(C)cc(OC)cc2o1 | Histone acetyltransferase KAT6B | enzyme activity | inhibitor | TR-FRET |  | 51
O=c1oc(-c2cccnc2)nc2ccccc12 | Cathepsin G (CTSG, Homo sapiens, UniProt P08311) | enzyme activity | inhibitor | absorbance | pH 7.4 | 4900
COc1cc(C)c2cc(C(=O)NS(=O)(=O)c3ccccc3OC)oc2c1 | Histone acetyltransferase KAT6B | enzyme activity | inhibitor | TR-FRET |  | 68
CNCCN1CCN(c2cnc3c(cc(C(=O)NCc4ccc(Cl)cc4)c(=O)n3CC(=O)N3CC(C)(F)C3)n2)C1=O | DNA polymerase catalytic subunit | enzyme activity | inhibitor |  |  | 571
Cc1coc2c1C(=O)C(=O)c1c-2ccc2c1CCCC2(C)C | NOX5 | enzyme activity | inhibitor |  |  | 1900
CCOc1cccc(-c2cccc(Cl)c2)c1S(=O)(=O)NC(=O)c1cc2c(C)cc(OC)cc2o1 | Histone acetyltransferase KAT6B | enzyme activity | inhibitor | TR-FRET |  | 25
COc1cc2ncnc(Nc3ccc4c(c3)/C(=C/c3cccc(Cl)c3)C(=O)N4C)c2cc1OC | PIK3CA | enzyme activity | inhibitor | ADP detection |  | 121
CCCOc1ccccc1S(=O)(=O)NC(=O)c1cc2c(C)cc(OC)cc2o1 | Histone acetyltransferase KAT6B | enzyme activity | inhibitor | TR-FRET |  | 61
O=C(Nc1ccccc1)Nc1ccc(Oc2nnc(-c3ccc(Cl)cc3)c3ccccc23)cc1 | KDR | cell-free assay | inhibitor |  |  | 195
Cc1nc(Nc2ccc3c(c2)/C(=C/c2ccccc2Cl)C(=O)N3)c2ccccc2n1 | PIK3CA | enzyme activity | inhibitor | ADP detection |  | 27.7
CCOc1ccc2cc(C(=O)NS(=O)(=O)c3ccccc3-c3ccccc3)oc2c1 | Histone acetyltransferase KAT6B | enzyme activity | inhibitor | TR-FRET |  | 3020
Cc1nc(N(C)c2ccc3c(c2)/C(=C/c2ccccc2Cl)C(=O)N3C)c2ccccc2n1 | PIK3CB | enzyme activity | inhibitor | ADP detection |  | 117
C[C@H]1COC2=C1C(=O)C(=O)c1c2ccc2c1CCCC2(C)C | NOX5 | enzyme activity | inhibitor |  |  | 4300
Cc1nc(Nc2ccc3c(c2)/C(=C/c2ccccc2C)C(=O)N3)c2ccccc2n1 | PIK3CA | enzyme activity | inhibitor | ADP detection |  | 45.5
COc1ccc2[nH]c(C(=O)Nc3nc(CC(=O)O)cs3)cc2c1 | KDR | enzyme activity | inhibitor | ELISA |  | 921
CC1(C)CN(C(=O)Cn2c(=O)c(C(=O)NCc3ccc(Cl)cc3)cc3nccnc32)C1 | DNA polymerase catalytic subunit | enzyme activity | inhibitor |  |  | 2260
CCCOc1ccc2cc(C(=O)NS(=O)(=O)c3ccccc3-c3ccccc3)oc2c1 | Histone acetyltransferase KAT6B | enzyme activity | inhibitor | TR-FRET |  | 12200
Cc1coc2c1C(=O)C(=O)c1c-2ccc2c1CCCC2(C)CO (stereo not drawn) | NOX5 | enzyme activity | inhibitor |  |  | 5200
Cc1nc(N(Cc2ccccc2)c2ccc3c(c2)/C(=C/c2ccccc2)C(=O)N3Cc2ccccc2)c2ccccc2n1 (mixture of isomers) | PIK3CA | enzyme activity | inhibitor | ADP detection |  | 9.11
CC1(F)CN(C(=O)Cn2c(=O)c(C(=O)NCc3ccc(Cl)cc3)cc3nc(N4CCCC4=O)cnc32)C1 | DNA polymerase catalytic subunit | enzyme activity | inhibitor |  |  | 207
Cc1nc(Nc2ccc3c(c2)C(C)(C)C(=O)N3)c2ccccc2n1 | PIK3CB | enzyme activity | inhibitor | ADP detection |  | 153
CC(=O)Nc1ccc(Oc2nnc(-c3ccc(Cl)cc3)c3ccccc23)cc1 | KDR | cell-free assay | inhibitor |  |  | 548
N#Cc1ccc(COC[C@H]2O[C@@H](n3c(NCc4ccc(Cl)c(Cl)c4)nc4c(N)ncnc43)[C@H](O)[C@@H]2O)cc1 | Trpm7 | calcium signal |  |  |  | 300
Cc1nc(Nc2ccc3c(c2)C(C)(C)C(=O)N3C)c2ccccc2n1 | PIK3CB | enzyme activity | inhibitor | ADP detection |  | 182
COc1cc(C)c2cc(C(=O)NS(=O)(=O)c3ccc(C)cc3-c3ccccc3)oc2c1 | Histone acetyltransferase KAT6B | enzyme activity | inhibitor | TR-FRET |  | 41
c1ccc2c(c1)CCC[C@H]2Nc1nc2ccccc2[nH]1 | Trpm7 | calcium signal |  |  |  | 1130
COc1cc2ncnc(N(C)c3ccc4c(c3)/C(=C/c3cccc(Cl)c3)C(=O)N4C)c2cc1OC | PIK3CB | enzyme activity | inhibitor | ADP detection |  | 103
